The results in this text go back to ChEMBL document CHEMBL1146500, “Novel caprolactones from a marine streptomycete” (2004).

Holding throughout (assay type): functional
The test system of experiment [1] is Bacillus subtilis. Description: Antimicrobial activity against Bacillus subtilis at 70 ug by agar diffusion test. Particulars: read-out: IZ. An outline of the steps:
(§1)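 Agar diffusion test: 70 µg of sample applied per 9 mm diameter platelet. Read-out is the diameter of the growth-inhibition zone in mm.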
(In general: Agar diffusion results depend on both activity and mobility in agar.)

Experiment [2] deals with Staphylococcus aureus. Description: Antimicrobial activity against […] at 70 ug by agar diffusion test. Particulars: read-out: IZ. The essentials: as §1
Experiment [3] concerns Streptomyces viridochromogenes. As to the kind of experiment: Antimicrobial activity against Streptomyces viridochromogenes at 70 ug by agar diffusion test. The settings on record: read-out: IZ. The essentials:
as §1

Experiment [4] concerns Escherichia coli. As to the kind of experiment: Antimicrobial activity against Escherichia coli at 70 ug by agar diffusion test. The settings on record: read-out: IZ. An outline of the steps:
as §1

Experiment [5] concerns Candida albicans. Description: Antimicrobial activity against Candida albicans at 70 ug by agar diffusion test. The settings on record: read-out: IZ. An outline of the steps:
as §1

Experiment [6] concerns Rhizomucor miehei. As to the kind of experiment: Antimicrobial activity against Mucor miehei at 70 ug by agar diffusion test. Particulars: read-out: IZ. An outline of the steps:
as §1

For experiment [7], the system named is Chlorella vulgaris. Description: Antimicrobial activity against Chlorella vulgaris at 70 ug by agar diffusion test. Particulars: read-out: IZ. An outline of the steps: as §1
Experiment [8] relates to Chlorella sorokiniana. Description: Antimicrobial activity against Chlorella sorokiniana at 70 ug by agar diffusion test. Particulars: read-out: IZ. An outline of the steps:
as §1

Experiment [9] has as its system Desmodesmus subspicatus. Description: Antimicrobial activity against Scenedesmus subspicatus at 70 ug by agar diffusion test. Particulars: read-out: IZ. The essentials:
as §1

For experiment [10], the system named is Artemia salina. As to the kind of experiment: Antimicrobial activity against Artemia salina at 70 ug by agar diffusion test. Particulars: read-out: IZ. An outline of the steps:
as §1

A short description of experiment [11]: Cytotoxicity against human HM02 cells. The essentials:
(§2)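 In vitro growth inhibition of human cancer cell lines was measured following the NCI guidelines. Cell lines: HM02 (gastric adenocarcinoma), HepG2 (hepatocellular carcinoma) and MCF 7 (breast adenocarcinoma).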

Experiment [12] relates to HepG2. Description: Cytotoxicity against human HepG2 cells. The essentials:
as §2

The test system of experiment [13] is MCF7. As to the kind of experiment: Cytotoxicity against human MCF7 cells. The essentials:
as §2

The test system of experiment [14] is HepG2. Description: Cell cycle arrest in human HepG2 cells by accumulation at subG1 phase at 5 ug/mL after 24 hrs by PI staining. The essentials: (§3)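 HepG2 cells were exposed for 24 h, trypsinized, and washed in RPMI 1640 with 1% fetal bovine serum. They were stained 15 min at room temperature in the dark in 150 µg/mL propidium iodide, 1% Triton X-100, 1% BSA and 4 mM sodium citrate, pH 7.4. RNase A was then added for 30 min at room temperature. Output is % cells per phase, mean ± SE of three independent experiments, t-test versus control.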

For experiment [15], the system named is HepG2. Description: Cell cycle arrest in human HepG2 cells by accumulation at G1 phase at 5 ug/mL after 24 hrs by PI staining. An outline of the steps: as §3
Experiment [16] deals with HepG2. As to the kind of experiment: Cell cycle arrest in human HepG2 cells by accumulation at S phase at 5 ug/mL after 24 hrs by PI staining. An outline of the steps:
as §3

Experiment [17] deals with HepG2. Description: Cell cycle arrest in human HepG2 cells by accumulation at G2/M phase at 5 ug/mL after 24 hrs by PI staining. The essentials: as §3

≈ marks a conversion by molar mass, not a printed value.

`CC(C)CCC[C@H]1CCCCC(=O)O1`: the zone of inhibition at 70 µg/disc worked out at 0 mm in [1]; 0 mm in experiment [2]; 13 mm in experiment [3]; 0 mm in [4]; 0 mm in experiment [5]; 11 mm in [6]. Further, the zone of inhibition at 70 µg/disc in experiment [7] is 11 mm; in experiment [8], 12 mm; in experiment [9], 11 mm; in [10], 0 mm. Besides, the 50% growth inhibitory concentration (GI50) turned out to be 2.7 µg/mL (≈ 13.6 µM) in experiment [11], 2.2 µg/mL (≈ 11.1 µM) in experiment [12] and 0.11 µg/mL (≈ 0.555 µM) in experiment [13]. The TGI came out at 6.1 µg/mL (≈ 30.8 µM) in [11], 6.8 µg/mL (≈ 34.3 µM) in [12] and 4 µg/mL (≈ 20.2 µM) in experiment [13].
In the case of `CC[C@H](C)CCC[C@H]1CCCCC(=O)O1`, the zone of inhibition at 70 µg/disc is 0 mm in experiment [1]; 11 mm in experiment [2]; 15 mm in [3]; 0 mm in [4]; 11 mm in [5]; 15 mm in experiment [6]. Moreover, the zone of inhibition at 70 µg/disc in experiment [7] amounted to 15 mm; in experiment [8], 22 mm; in experiment [9] it was 20 mm; in [10], 0 mm. Further, the GI50 turned out to be 1.9 µg/mL (≈ 8.95 µM) in experiment [11], 1.4 µg/mL (≈ 6.59 µM) in experiment [12] and 0.12 µg/mL (≈ 0.565 µM) in [13]. Further, the TGI in experiment [11] worked out at 5.6 µg/mL (≈ 26.4 µM); in experiment [12], 5.7 µg/mL (≈ 26.8 µM); in [13], 2.6 µg/mL (≈ 12.2 µM). For the same compound, the Activity in experiment [14] stood at 5.7%; in [15], 73.7%; in experiment [16] it was 11%; in experiment [17], 9.8%.

As a reminder, the GI50 is the concentration that inhibits growth by half. Lower therefore signals greater sensitivity of the cells. In general, TGI refers to the concentration giving total growth inhibition.
